Laboratory results from the EternaBench riboswitch data.

Test system: MS2 coat protein
Assay: apparent Kd, MS2 coat protein; higher = weaker binding; RNA-MaP array; FMN 200 µM where present
Summary of the method: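 Designs on Illumina sequencing-chip clusters, transcribed by stalled E. coli RNA polymerase, were exposed to SNAP-549-labelled MS2 coat protein in doubling steps from 0.7 or 1.5 nM up to 3 µM, without and then with constant ligand. The buffer held 100 mM Tris-HCl pH 7.5, 80 mM KCl, 4 mM MgCl2, BSA, DTT, yeast tRNA and Tween-20. Apparent Kd values are medians of filtered per-cluster binding-curve fits to green signal normalised to red-channel RNA signal and control-cluster median Fmax.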

[1] = designed as: OFF switch for flavin mononucleotide, no ligand
[2] = ligand present: flavin mononucleotide, designed as: OFF switch for flavin mononucleotide
[3] = designed as: ON switch for flavin mononucleotide, no ligand
[4] = ligand present: flavin mononucleotide, designed as: ON switch for flavin mononucleotide

## CGAUGUUAUGUCAGGAUAUGCGUUGCGAAAGCAAUGUAGAAGGGACAUGAGGAUCACCCAUGUGCUAACCAUCG
[1]
  apparent Kd: 18.7 nM
[2]
  apparent Kd: 51.1 nM

## CGCAACAUACAGAAGGAGUAAUUUAGAAGUGUACUAGGAUAUGUUUACAUGAGGAUCACCCAUGUCGAUGGGUAAAUAGUUGCG
[1]
  apparent Kd: 988 nM
[2]
  apparent Kd: 437 nM

## CGCAACUCUUCACAUGUAAACAUGAGGAUCACCCAUGUAAUGAGAAGGAGGAAGAAGAGAGAUUCCUAGGAUAUCAGAGUUGCG
[1]
  apparent Kd: 6.83 nM
[2]
  apparent Kd: 6.52 nM

## CGCAAGUCAGGAUAUUCGACAGGUAAAUCAGUGGAUCAGUAGGAGAAGGGACAUGAGGAUCACCCAUGUAUGUA
[1]
  apparent Kd: 49.7 nM
[2]
  apparent Kd: 29.6 nM

## CGCAUGGAGGGAGGAUAUGACAUGAGGAUCACCCAUGUAAAGGAUCCGACGUCAGAAGGCCCUAAGAAUUUACACAUUCUCUUA
[1]
  apparent Kd: 119 nM
[2]
  apparent Kd: 26.7 nM

## CGCGAACAGGCUAACAUGAGGAUCACCCAUGUGGACUCAUGGUAGGAUAUCGGGAAGGAGGAAACCGAGAAGGGCCGGUGAGCU
[3]
  apparent Kd: 65.6 nM
[4]
  apparent Kd: 86.5 nM

## CGCGAACAUGAGGAUCACCCAUGUGGGUGGAACGUAGGAUAUACGUAGGUCUUUAAUACAGUAGAAGGACGUUCGC
[3]
  apparent Kd: 264 nM
[4]
  apparent Kd: 118 nM

## CGCGAUGCGGUUGGCCCUGGGCGAGAGGAUAUGGGCAGCGGGACAUGAGGAUCACCCAUGUUCUCUCAGAAGGCUCGAGCAGGC
[3]
  apparent Kd: 217 nM
[4]
  apparent Kd: 34.7 nM

## CGCUACACCCAGAAGGACAUGAGGAUCACCCAUGUAGGAUAUGGGAGACACAGUCCCAUGUAGAGAAAUUACGCUAGUGUAGCG
[4]
  apparent Kd: 79 nM

## CGCUACUACCAGAAGGACAUGAGGAUCACCCAUGUAGGAUAUGGGUUACACGUUCCUGUGAAUUGUAACGACGCUACGUAUGCG
[3]
  apparent Kd: 203 nM
[4]
  apparent Kd: 13.4 nM

## CGCUCAAUUCUUUAGGUUAGAAUCAGAAGGCGUAACAUGAGGAUCACCCAUGUAUAGACGUGUAACGAGGAUAUGAAUUGAGCG
[1]
  apparent Kd: 5.64 nM
[2]
  apparent Kd: 5.46 nM

## CGCUCACAUGAGGAUCACCCAUGUCCUAGGAGGUCAGGAUAUAGCUCGCAUGCGUUGAGGCUAGAAGGGACAGCUG
[3]
  apparent Kd: 259 nM
[4]
  apparent Kd: 74.7 nM

## CGCUCAUUAUAUAAGGAAAGAAUCAGAAGGCGUUACAUGAGGAUCACCCAUGUUUUGUAUAGUAACGAGGAUAUGAUAUGAGCG
[1]
  apparent Kd: 18.6 nM
[2]
  apparent Kd: 16 nM

## CGCUCUAUAUAUAAGGCAAGAAUCAGAAGGCGUUACAUGAGGAUCACCCAUGUUUUGUAUAGUAACGAGGAUAUGAUAUGAGCG
[1]
  apparent Kd: 15.3 nM
[2]
  apparent Kd: 15.1 nM

## CGCUGGAUCGAGAAGGCCAUGUGGGACGCGAGCAGUGAUGUUAGGACAUGGAGGAUAUCGAACAUGAGGAUCACCCAUGUAACC
[3]
  apparent Kd: 438 nM
[4]
  apparent Kd: 25.5 nM

## CGCUGGUGACAGCAUCCAUCAAAACAUGAGGAUCACCCAUGUAGAAGGCUGUACGGUUACCGUACAGAGGAUAUACAAUGAUGA
[1]
  apparent Kd: 15.9 nM
[2]
  apparent Kd: 26.4 nM

## CGCUGUCACGCAGGAUAUGCAUUGGAUUACAAUGCAGAAGGGCGAUAACAUGAGGAUCACCCAUGUGUAGACAGUGAAGAAGAG
[3]
  apparent Kd: 145 nM
[4]
  apparent Kd: 27.2 nM

## CGCUGUCACGCAGGAUAUGCAUUGGAUUCCAAUGCAGAAGGGCGAUUACAUGAGGAUCACCCAUGUGUCGACAGUGAAGAAGAG
[3]
  apparent Kd: 599 nM
[4]
  apparent Kd: 44 nM

## CGCUGUCAUGCAGGAUAUGCAUUGGUUUACAAUGCAGAAGGGCGAUUACAUGAGGAUCACCCAUGUGUAGACAGUGAAGAAGAG
[3]
  apparent Kd: 157 nM
[4]
  apparent Kd: 12.9 nM

## CGCUUUAUAUAUUUGGCAAGAAUCAGAAGGCGUUACAUGAGGAUCACCCAUGUUUUGUAUAGUAACGAGGAUAUGAUAUGAGCG
[1]
  apparent Kd: 14.6 nM
[2]
  apparent Kd: 14.8 nM

## CGGCCGGAUCGAGGAUAUAAGUCUAGGACAUGAGGAUCACCCAUGUAUGUCUUAGAAGGCGAUCCGGCCAGCCUGUUACAGGCA
[3]
  apparent Kd: 32.9 nM
[4]
  apparent Kd: 6.18 nM

## CGGCGGAAAGGAUAUGCAGUAAUAUCCAAAUGUGGGCCACGACAUGAGGAUCACCCAUGUAGAAGGUUCAGCCG
[1]
  apparent Kd: 14.7 nM
[2]
  apparent Kd: 13.6 nM

## CGGCGGAAGCAGAAGGCAUGAACGGACAUGAGGAUCACCCAUGUUGGAAACUCAUGCCCGAAAGAUGAGGAUAUGCGUCCGGGU
[1]
  apparent Kd: 71.7 nM
[2]
  apparent Kd: 18.5 nM

## CGGUCGAAGUAAGGAUAUCGACUGGAUAACAGUCGAGAAGGUACAUGAGGAUCACCCAUGUAAUCCUAUAAUAAAUAACGACCG
[1]
  apparent Kd: 12.1 nM
[2]
  apparent Kd: 15.5 nM

## CGGUGACGUGUAGGAUAUGGCGAUGGGUUUUGGCCAGAAGGACAUGAGGAUCACCCAUGUGGUAGAGGGUUGGCGGCUGCCCGU
[1]
  apparent Kd: 47.4 nM
[2]
  apparent Kd: 181 nM

## CGGUGUCAUGUAAGGAUAUCGCAUCCCAGCGGAUACGAGAAGGUACAUGAGGAUCACCCAUGUACGAUAAAAUA
[1]
  apparent Kd: 14.3 nM
[2]
  apparent Kd: 17.5 nM

## CGUAACUACAUAGGAUAUUGAUACAUGAGGAUCACCCAUGUUAUAGGGAUUAGUAUAAUAUUAAGCAAGAAGGAUGAAGUUACG
[3]
  apparent Kd: 23.4 nM
[4]
  apparent Kd: 14.8 nM

## CGUAACUGCAUAGGAUAUUGAUACAUGAGGAUCACCCAUGUUUUUCGGAUUAUAUAUAUACUUAGCAAGAAGGAUGGAGUUACG
[3]
  apparent Kd: 9.3 nM
[4]
  apparent Kd: 5.74 nM

## CGUAACUGCAUAGGAUAUUGAUACAUGAGGAUCACCCAUGUUUUUCGGAUUUGUAAUAUACUAAGCAAGAAGGAUGGAGUUACG
[3]
  apparent Kd: 8.04 nM
[4]
  apparent Kd: 5.66 nM

## CGUACUGAAGUGAGGAUAUUGUCUCGGAUACGAAACAAGAAGGCACAUGAGGAUCACCCAUGUAAACAGUACGA
[1]
  apparent Kd: 17.5 nM
[2]
  apparent Kd: 14.2 nM

## CGUACUGAAGUGAGGAUAUUGUCUCGGAUACGAAACAAGAAGGCACAUGAGGAUCACCCAUGUUGACAGUACGA
[1]
  apparent Kd: 15.8 nM
[2]
  apparent Kd: 13.1 nM

## CGUAGGUAGCUGGAGGAUAUUCGAGUGGUAACAUGAGGAUCACCCAUGUGGUGAGAGGAACAUGAGGAGAAGGCUAGCUGCCUGC
[3]
  apparent Kd: 1290 nM
[4]
  apparent Kd: 1530 nM

## CGUAUGUCAGGAUAUGCGCGCGAUCAUUACACUCGGAAUUGGCAGAAGGGACAUGAGGAUCACCCAUGUGGCCC
[1]
  apparent Kd: 34.4 nM
[2]
  apparent Kd: 37.4 nM

## CGUAUGUCAGGAUAUGCGUAUGCCGCUCAGGGCGAGCGGCAGCAGAAGGGACAUGAGGAUCACCCAUGUUCGGG
[1]
  apparent Kd: 71.4 nM
[2]
  apparent Kd: 49.3 nM

## CGUAUGUCAGGAUAUGCGUAUGCCGCUCGGGACGAGCGGCAGCAGAAGGGACAUGAGGAUCACCCAUGUUCGGG
[1]
  apparent Kd: 75 nM
[2]
  apparent Kd: 72.7 nM

## CGUAUUAUUCAGAAGGCACUUCUCAUGUUACAUGAGGAUCACCCAUGUUUGUGAGGAUAUGAAUAUAGUUGUUGGUGUAUUAUA
[1]
  apparent Kd: 7.25 nM
[2]
  apparent Kd: 8.59 nM

## CGUCGAUACCAGAAGGACAUGAGGAUCACCCAUGUAGGAUAUGGGUGACCGGGAUGGCAGACACGGUGCCCGGGCACAUGCGAC
[3]
  apparent Kd: 28.9 nM
[4]
  apparent Kd: 9.54 nM

## CGUGUACGAGGAUAUAGAUUAGGCGACAUGAGGAUCACCCAUGUGAUCAAUCUAUUUGGUUUAGAAGGUGUACAUG
[1]
  apparent Kd: 16.7 nM
[2]
  apparent Kd: 17.6 nM

## CGUGUACGAGGAUAUAGAUUGAAUGACAUGAGGAUCACCCAUGUGAUCGAUCUAUUUGAUUUAGAAGGUGUACAUG
[1]
  apparent Kd: 14 nM
[2]
  apparent Kd: 16.9 nM

## CGUGUUUCGUUGUAACCCAUUUACAUGAGGAUCACCCAUGUAGAGGAUAUAGGUCACCACGGUACCUAGAAGGCUGCAGGUGUG
[1]
  apparent Kd: 30.3 nM
[2]
  apparent Kd: 41 nM

## CGUUUAUAUAUGGGUUUAUAUUAUGAGGAUAUCAAUAUUUAAUACAUGAGGAUCACCCAUGUUACUGAGAAGGCAUAAUUAACG
[4]
  apparent Kd: 6.99 nM

## CGUUUCAUGUCAGGAUAUCCGCGCAGCUUUACGCACGAUAUAAGGGAGCUUGGAGAAGGGACAUGAGGAUCACCCAUGUGCCUC
[1]
  apparent Kd: 8.6 nM
[2]
  apparent Kd: 12.4 nM

## CUAAAUCAUGUAGGAUAUGCAUGGCGAAGCUACGCAGAAGGACAUGAGGAUCACCCAUGUCUGUCCGACUGCGUACAGUCGGAC
[1]
  apparent Kd: 21.6 nM
[2]
  apparent Kd: 114 nM

## CUAAUGUGAGGAUAUGGUGUUGAUCACAGGAAAAAGAUUCUCCAGAAGGCACAUGAGGAUCACCCAUGUAGUGA
[1]
  apparent Kd: 65.6 nM
[2]
  apparent Kd: 175 nM

## CUACAUGAGGAUCACCCAUGUGCACACCGGAUCGGCGUGCGCAGAAGGGCCAUGGAGAAAGCCAGGCAGGAUAUGCAAAGGGCU
[3]
  apparent Kd: 396 nM
[4]
  apparent Kd: 189 nM

## CUACGAACGAUAGGAUAUACUGAGGUUGAGUGGGUAGAAGGAUCGAUAGUGGAGAAGACAUGAGGAUCACCCAUGUUGUGGAUU
[3]
  apparent Kd: 176 nM
[4]
  apparent Kd: 45.5 nM

## CUAUCAAGCAAGGAUAUGCAAUUUAUUAUUUAUGCAGAAGGUGCAACAUGAGGAUCACCCAUGUUUCUGGGUUU
[1]
  apparent Kd: 51.5 nM
[2]
  apparent Kd: 91.5 nM

## CUAUUGUGAGGAUAUCAGGUGUGCUAGCGUACUGGUACAUCUGAGAAGGCACAUGAGGAUCACCCAUGUUUCUU
[1]
  apparent Kd: 19.3 nM
[2]
  apparent Kd: 56.2 nM

## CUAUUUAGUGCCUCAUGUACAUGAGGAUCACCCAUGUUAACUUAGGAUAUAUUUAUAUUGUUAGAGUAGAAGGAAGUACUAUUU
[1]
  apparent Kd: 26.3 nM
[2]
  apparent Kd: 21.5 nM

## CUAUUUUGUGCCUCAUGUACAUGAGGAUCACCCAUGUUAACUUAGGAUAUAUUUAUAUUGUUAGAGUAGAAGGAAGUACAAUUU
[1]
  apparent Kd: 30.2 nM
[2]
  apparent Kd: 27.1 nM

## CUCAAACAUGAGGAUCACCCAUGUGUUGUCGUGGGAGGAUAUCCCGGUUCGGUGGCGUCGGGAGAAGGCCUAUGUC
[3]
  apparent Kd: 68 nM
[4]
  apparent Kd: 35 nM

## CUCACGUUAGUAGGAUAUCCGACAUGAGGAUCACCCAUGUCACUACGCCUCAAGGGAAGGCGUAAGGAGAAGGGCUGAUAAAUA
[3]
  apparent Kd: 254 nM
[4]
  apparent Kd: 156 nM

## CUCACGUUAGUAGGAUAUCCGACAUGAGGAUCACCCAUGUCACUACGCCUCUAGGGAAGGUGUAAGGAGAAGGGCUGAUAAAUA
[3]
  apparent Kd: 174 nM
[4]
  apparent Kd: 98 nM

## CUCAGACAUGAGGAUCACCCAUGUGAGGAUAUGAUGCGAUCGUCGAAAGACGAUAGCAUCAGAAGGUACAAAUG
[1]
  apparent Kd: 53.1 nM
[2]
  apparent Kd: 40.5 nM

## CUCAGCUCGUCAGGAUAUACGUCACUGCUUCGGCAGUGUGGUAAGAUCACAUGAGGAUCACCCAUGUAGAAGGGACGAGCUGAA
[1]
  apparent Kd: 12.8 nM
[2]
  apparent Kd: 266 nM
